Data: ChEMBL document CHEMBL3865819, “Myrsinane, Premyrsinane, and Cyclomyrsinane Diterpenes from Euphorbia falcata as Potassium Ion Channel Inhibitors with Selective G Protein-Activated Inwardly Rectifying Ion Channel (GIRK) Blocking Effects” (J Nat Prod, 2016)

Experiments:
Format in all cases: cell-based
[1] = target: T1, hERG (KCNH2) (Homo sapiens, UniProt Q12809); experiment: Inhibition of human ERG expressed in HEK293 cells assessed as decrease in channel current at 10 uM after 3 mins at -80 mV holding potential by automated patch-clamp electrophysiology assay; settings: HEK293 cells that express hERG
T1 sequence (Q12809 whole entry): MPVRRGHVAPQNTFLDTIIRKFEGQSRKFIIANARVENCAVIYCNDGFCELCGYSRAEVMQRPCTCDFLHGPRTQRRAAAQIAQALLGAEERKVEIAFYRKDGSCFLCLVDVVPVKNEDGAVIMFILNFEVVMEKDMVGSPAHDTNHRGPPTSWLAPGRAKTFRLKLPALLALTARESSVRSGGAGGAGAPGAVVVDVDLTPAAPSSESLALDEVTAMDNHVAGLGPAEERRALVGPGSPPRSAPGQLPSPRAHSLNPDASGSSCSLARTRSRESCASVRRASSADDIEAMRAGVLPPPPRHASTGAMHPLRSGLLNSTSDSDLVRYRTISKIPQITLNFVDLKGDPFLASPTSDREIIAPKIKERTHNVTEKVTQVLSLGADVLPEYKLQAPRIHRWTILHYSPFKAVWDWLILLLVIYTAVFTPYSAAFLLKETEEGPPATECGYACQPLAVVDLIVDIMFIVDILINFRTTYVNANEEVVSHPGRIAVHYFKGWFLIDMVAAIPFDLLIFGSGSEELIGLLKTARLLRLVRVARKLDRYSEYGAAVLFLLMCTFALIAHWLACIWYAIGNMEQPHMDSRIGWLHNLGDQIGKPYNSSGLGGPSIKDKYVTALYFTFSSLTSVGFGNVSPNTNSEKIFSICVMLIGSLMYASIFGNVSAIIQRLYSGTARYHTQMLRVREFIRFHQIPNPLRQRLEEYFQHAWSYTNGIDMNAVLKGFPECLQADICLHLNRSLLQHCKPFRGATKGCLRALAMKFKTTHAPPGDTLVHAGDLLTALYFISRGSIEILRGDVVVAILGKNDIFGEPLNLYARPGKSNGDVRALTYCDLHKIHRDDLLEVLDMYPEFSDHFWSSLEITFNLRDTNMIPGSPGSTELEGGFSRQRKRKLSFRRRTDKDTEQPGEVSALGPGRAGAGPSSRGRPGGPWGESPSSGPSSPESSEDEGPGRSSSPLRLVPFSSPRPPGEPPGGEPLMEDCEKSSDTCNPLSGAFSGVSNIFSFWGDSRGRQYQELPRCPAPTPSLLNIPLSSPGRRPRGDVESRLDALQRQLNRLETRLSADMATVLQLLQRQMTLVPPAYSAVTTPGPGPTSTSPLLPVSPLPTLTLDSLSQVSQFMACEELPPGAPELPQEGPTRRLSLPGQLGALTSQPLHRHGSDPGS
Outline: (§1)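 HEK-293 cells stably transfected with hERG (Kv11.1), whole-cell automated planar patch clamp. External solution 4 mM KCl, pH 7.4; internal KCl/KF/EGTA, pH 7.2. Protocol: 100 ms −40 mV reference step, 3 s at 20 mV, then 1 s at −40 mV for the outward tail current. After control, 3, 10, 30 μM cumulative, ~3 min each; amitriptyline 10 μM reference, then wash-out; two or three cells; DMSO ≤0.3% final.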

[2] = target: T1, hERG (KCNH2); experiment: Inhibition of human ERG expressed in HEK293 cells assessed as decrease in channel current at 3 uM after 3 mins at -80 mV holding potential by automated patch-clamp electrophysiology assay; settings: HEK293 cells that express hERG; outline: as §1
[3] = target: T1, hERG (KCNH2); experiment: Inhibition of human ERG expressed in HEK293 cells assessed as decrease in channel current at 30 uM after 3 mins at -80 mV holding potential by automated patch-clamp electrophysiology assay; settings: HEK293 cells that express hERG; outline: as §1
[4] = target: T2, Kir3.1/Kir3.4 (Homo sapiens) (UniProt P48549+P48544); experiment: Inhibition of GTPgammaS-induced activation of GIRK1/4 (unknown origin) expressed in HEK293 cells assessed as decrease in channel current at 1 uM after 2 mins at -40 mV holding potential by automated patch-clamp electrophysiology assay
Outline: (§2)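 Whole-cell automated planar patch clamp on HEK-293 cells stably expressing GIRK1/4 (Kir3.1/3.4). Internal solution carries 0.9 mM GTPγS to activate channels; bath switched from 4 mM K+ to high-K+ (25 mM KCl) external, pH 7.4. Step to 60 mV, ramp to −140 mV, 100 ms at −140 mV, ~0.1 Hz; inward current read at −140 mV. After 3 min control, 1 then 10 μM for ~2 min each; K+-free solution baseline; two to three cells.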

[5] = target: T2, Kir3.1/Kir3.4 (Homo sapiens); experiment: Inhibition of GTPgammaS-induced activation of GIRK1/4 (unknown origin) expressed in HEK293 cells assessed as decrease in channel current at 10 uM after 2 mins at -40 mV holding potential by automated patch-clamp electrophysiology assay; outline: as §2

inhibition [4] | inhibition [5] | SMILES | inhibition at 0.05 h, 10 µM [1] | inhibition at 0.05 h, 3 µM [2] | inhibition at 0.05 h, 30 µM [3]
11% | 24% | CCC(=O)O[C@@H]1[C@@H]2[C@@H](OC(C)=O)[C@@]34CO[C@@](C)([C@H](OC(C)=O)[C@@]2(OC(C)=O)C[C@]1(C)O)[C@@H]3[C@@H]1[C@@H](C[C@]1(C)OC(C)=O)[C@@H](OC(=O)C(C)CC)C4=O (stereo not given in full) | 20% | 8% | 33%
20% | 64% | CCC(=O)O[C@@H]1[C@@H]2[C@@H](OC(C)=O)[C@@]34CO[C@@](C)([C@H](OC(C)=O)[C@@]2(OC(C)=O)C[C@]1(C)OC(=O)c1ccccc1)[C@@H]3[C@@H]1[C@@H](C[C@]1(C)OC(C)=O)[C@@H](OC(=O)C(C)CC)C4=O (stereo not given in full) | 31% | 16% | 52%
14% | 26% | CCC(C)C(=O)O[C@H]1C(=O)[C@@]23CO[C@@](C)([C@H](OC(C)=O)[C@@]4(OC(C)=O)C[C@](C)(O)[C@H](OC(=O)C(C)C)[C@@H]4[C@H]2OC(C)=O)[C@@H]3[C@@H]2[C@H]1C[C@]2(C)OC(C)=O (stereo not given in full) | 22% | 12% | 32%
33% | 77% | CC(=O)O[C@@H]1[C@H]2[C@@H](OC(=O)C(C)C)[C@@](C)(OC(=O)c3ccccc3)C[C@]2(OC(C)=O)[C@@H](OC(C)=O)[C@]2(C)OC[C@]13C(=O)[C@H](OC(=O)C(C)C)[C@@H]1C[C@](C)(OC(C)=O)[C@@H]1[C@@H]23 | 24% | 14% | 53%
26% | 70% | CCC(C)C(=O)O[C@H]1C(=O)[C@@]23CO[C@@](C)([C@H](OC(C)=O)[C@@]4(OC(C)=O)C[C@](C)(OC(=O)c5ccccc5)[C@H](OC(=O)C(C)C)[C@@H]4[C@H]2OC(C)=O)[C@@H]3[C@@H]2[C@H]1C[C@]2(C)OC(C)=O (stereo not given in full) | 30% | 14% | 40%
23% | 69% | CCC(C)C(=O)O[C@H]1C(=O)[C@@]23CO[C@@](C)([C@H](OC(C)=O)[C@@]4(OC(C)=O)C[C@](C)(OC(=O)c5cccnc5)[C@H](OC(=O)C(C)C)[C@@H]4[C@H]2OC(C)=O)[C@@H]3[C@@H]2[C@H]1C[C@]2(C)OC(C)=O (stereo not given in full) | 54% | 20% | 82%
8% | 57% | CC(=O)O[C@@H]1[C@H]2[C@@H](OC(=O)C(C)C)[C@@](C)(OC(=O)c3cccnc3)C[C@]2(OC(C)=O)[C@@H](OC(C)=O)[C@]2(C)OC[C@]13C(=O)[C@H](OC(=O)C(C)C)[C@@H]1C[C@](C)(OC(C)=O)[C@@H]1[C@@H]23 | 19% | 8% | 30%
35% | 65% | CCC(=O)O[C@@H]1[C@@H]2[C@@H](OC(C)=O)[C@@]34CO[C@@](C)([C@H](OC(C)=O)[C@@]2(OC(C)=O)C[C@]1(C)OC(=O)c1cccnc1)[C@@H]3[C@@H]1[C@@H](C[C@]1(C)OC(C)=O)[C@@H](OC(=O)C(C)C)C4=O | 22% | 11% | 42%

Further lines, the molecule ahead of its results:

SMILES | inhibition [4] | inhibition [5] | inhibition at 0.05 h, 10 µM [1] | inhibition at 0.05 h, 3 µM [2] | inhibition at 0.05 h, 30 µM [3]
CCCCCC(=O)O[C@@H]1[C@@H]2[C@@H](O)[C@]34CC[C@H]5[C@@H]([C@H]3[C@@](C)(OC4)[C@H](OC(C)=O)[C@@]2(O)C[C@@H]1C)C5(C)C | 30% | 69% | 40% | 19% | 55%
CC(=O)O[C@@H]1C[C@H]2[C@@H]([C@@H]3[C@]1(COC(=O)c1cccnc1)[C@H](OC(=O)c1ccccc1)[C@H]1[C@@H](OC(=O)C(C)C)[C@@H](C)C[C@]1(O)C(=O)[C@@]3(C)OC(C)=O)C2(C)C | 28% | 48% | 29% | 14% | 53%
CCC(=O)O[C@@H]1[C@@H]2[C@@H](OC(C)=O)[C@@]34CO[C@@](C)([C@H](OC(C)=O)[C@@]2(O)C[C@@H]1C)[C@@H]3[C@@H]1[C@@H](C[C@]1(C)OC(C)=O)[C@@H](OC(=O)c1ccccc1)C4=O | 19% | 54% | 21% | 12% | 45%
CC(=O)OC[C@@]12[C@H](OC(=O)c3ccccc3)[C@H]3[C@@H](OC(=O)C(C)C)[C@@H](C)C[C@]3(OC(C)=O)C(=O)[C@@]3(C)OC(C)(C)[C@@H](C=C[C@H]1OC(C)=O)[C@H]23 | 26% | 61% | 24% | 13% | 43%
CCC(=O)O[C@@H]1[C@@H]2[C@@H](OC(=O)c3ccccc3)[C@@]3(COC(=O)C(C)C)[C@H]4[C@H](C=C[C@H]3OC(C)=O)C(C)(C)O[C@]4(C)C(=O)[C@@]2(OC(C)=O)C[C@@H]1C | 21% | 47% | 24% | 11% | 40%
CC(=O)O[C@@H]1C=C[C@H]2[C@@H]3[C@]1(COC(=O)C(C)C)[C@H](OC(=O)c1ccccc1)[C@H]1[C@@H](OC(=O)C(C)C)[C@@H](C)C[C@]1(O)C(=O)[C@@]3(C)OC2(C)C | 21% | 54% | 33% | 20% | 46%
CCC(=O)O[C@@H]1[C@@H]2[C@@H](OC(C)=O)[C@@]34CO[C@@](C)([C@H](OC(C)=O)[C@@]2(OC(C)=O)C[C@H]1C)[C@@H]3[C@@H]1[C@@H](C[C@]1(C)OC(C)=O)[C@@H](OC(=O)C(C)C)C4=O | 30% | 70% | 23% | 0% | 33%
CC(=O)OC1O[C@@]2(C)[C@H](OC(=O)c3ccccc3)[C@@]3(OC(C)=O)C[C@H](C)[C@H](OC(=O)C(C)C)[C@@H]3[C@@H](OC(C)=O)[C@@]13[C@H](OC(=O)c1cccnc1)C[C@H]1[C@@H]([C@@H]23)C1(C)C (stereo not given in full) | 18% | 37% | 68% | 48% | 78%
